# Assay outcomes (PubChem)
# APP 5'UTR act – activators of APP 5'UTR luciferase reporter, primary screen, SH-SY5Y cells; SH-SY5Y APP 5'UTR luciferase reporter, luminescence; zero percent = DMSO vehicle wells; activation, % at 2 µM; AID 1276, 2008; hit rate 1% among 190,000;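 active = activation above a set limit, based on mean plus 3 SD of controls, cut at about 140% in these data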
# NF-kB neuron act – activators of NF-kB expression in neurons, primary screen, cell-based, HTS; human neuronal cells, NF-kB reporter expression; hits give high values; fold change at 12.5 µM; hit rate 1.6% among 190,000; in the data active = fold change above about 3.3
# STAT1 activator – STAT1 signaling activators, primary screen, cell-based, HTS, luciferase reporter; NIH 3T3 STAT1-luciferase reporter, IFN-gamma, luminescence; 100% = IFN-gamma alone, no compound; activation (% of control), % at 5.5 µM; hit rate 2.6% among 200,000;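 active = activation above the screen-wide mean activation plus 3 SD, cut at about 130% in these data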;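 note: raw ratio to IFN-gamma control signal so 100% means no change and 0% no light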
# STAT1 blocker – STAT1 signaling inhibitors, primary screen, cell-based, HTS, luciferase reporter; NIH 3T3 STAT1-luciferase reporter, IFN-gamma, luminescence; inhibition, % at 5.5 µM; hit rate 0.35% among 200,000; AID 920, 2007;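 active = inhibition above a set limit, the mean inhibition across all tested compounds plus 3 SD, cut at about 34% in these data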;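 note: 0% = IFN-gamma with DMSO and 100% = IFN-gamma with 300 µM nifuroxazide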
# STAT3 inh – IL-6 driven STAT3 reporter inhibitors, primary screen, U3A cells, luciferase, luminescence, MLSCN library. IL-6 STAT3-luciferase reporter; host cell line lacks STAT1. inhibition, % at 5.5 µM. hit rate 0.89% among 190,000. AID 862, 2007;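 active = inhibition above the mean inhibition across all screened compounds plus 3 SD, cut at about 44% in these data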;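 note: 0% = DMSO only wells and 100% = 100 µM nifuroxazide control wells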
# STAT3 act – IL-6 driven STAT3 reporter potentiators, primary screen, U3A cells, luciferase, luminescence, MLSCN library | activation (% of control), % at 5.6 µM | hit rate 0.91% among 190,000 | IL-6 STAT3-luciferase reporter; 100% = signal with IL-6 EC80 alone;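 active = activation above the screen-wide mean of compound activation plus 3 SD, cut at about 130% in these data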;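 note: 0% = background luminescence of wells with medium and substrate only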
#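 system = STAT3-luciferase reporter U3A cells | reagent = IL-6 stimulus at 33 ng/mL final | timing = 1 h compound pre-exposure, 6 h IL-6 stimulation, 37 °C | measured by = luminescence | evaluation = % activation versus median of IL-6-stimulated wells | control set = IL-6-only wells as 100% reference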
# An asterisk follows results filed as active; . = no result given. Most compounds without a hit are left out; they make up all but 4.9% or so of the library.
SMILES,APP 5'UTR act,NF-kB neuron act,STAT1 activator,STAT1 blocker,STAT3 inh,STAT3 act
COc1ccc(-c2nnc(-c3ccc(OCC(C)C)cc3)o2)cc1,-12,1.5,91,10,9,96
COC(=O)CCCSc1nccn1-c1ccccc1,15,6*,92,9,-5,105
CS(=O)(=O)N(CC(=O)N1CCCCC1)c1cccc(F)c1,-22,1.1,101,-2,-5,105
Cc1csc2c(=O)[nH]cnc12,9,1.3,96,4,6,97
COc1ccccc1NC(=O)COc1ccc(CO)cc1Cl,66,1.9,133*,-35,10,94
N=C(N=C(N)N)N1CCc2ccccc21,1,1.1,98,1,3,104
O=C(Nc1nc2ccccc2[nH]1)C12CC3CC(CC(C3)C1)C2,79,3.1,132*,-35,6,100
COc1ccc(CC2(CO)CCN(C(C)COc3ccccc3)CC2)cc1 (configuration not stated),-12,1,101,-2,-1,104
Fc1ccc2nc(Nc3ccccc3)sc2c1,66,3.7*,140*,-43,11,97
O=C(C1CC(c2ccc(F)cc2)=NO1)N1CCCCC1 (configuration not stated),66,2.1,132*,-35,10,96
COc1ccc(-c2c(C)n([O-])c3c([n+]2=O)CCCCC3)cc1OC,1,1.4,102,-5,8,98
COc1c(C(=O)Nc2ccc(Cc3ccncc3)cc2)ccc2ccccc12,-10,0.87,100,0,21,86
O=[N+]([O-])c1nn(-c2ccc3c(c2)OCCO3)n(O)c1=Nc1ccc(Cl)cc1,-14,0.46,97,4,39,70
COC(=O)N/N=C/c1ccc(-c2cccc(Cl)c2)o1,-3,1.4,117,-20,14,89
c1ccc(-c2nnc3ccc(N4CCC5(CC4)OCCO5)nn23)cc1,10,3.6*,109,-10,-11,110
O=c1c(Br)c(N2CCCCC2)cnn1-c1ccccc1,166*,3.9*,147*,-51,14,90
C/C(=N/OCc1ccc(Br)cc1)c1ccccn1,197*,4*,138*,-40,12,90
CCCCN(C)CCCNC(=O)/C=C1\Sc2ccccc2NC1=O,2,1.1,105,-6,2,102
O=C(N/N=C/c1ccccn1)c1ccc([N+](=O)[O-])cc1,16,1.5,133*,-37,10,93
CN1CCN(/N=C/c2ccc(-c3ccccc3)cc2)CC1,75,3.8*,116,-16,29,81
Cc1ccc(C(C)C)c(OCC(=O)Nc2ccc(N3CCN(S(C)(=O)=O)CC3)cc2)c1,-39,1.1,103,-1,-36,133*
CCC(=O)c1c(OCc2ccccc2)ccc2c(C)cc(=O)oc12,-3,3.4*,100,-2,4,98
COc1ccc(CC2SC(=Nc3ccc(F)cc3)NC2=O)cc1 (configuration not stated),4,0.94,100,-1,-6,106
COC(=O)c1ccc(OC(=O)CS(=O)c2ccccc2[N+](=O)[O-])cc1 (configuration not stated),5,1.5,71,31,-11,122
CCOC(=O)Nc1nc(-c2ccccc2)c(C(=O)c2ccccc2)s1,-94,3.6*,102,-2,-11,107
SMILES,APP 5'UTR act,NF-kB neuron act,STAT1 activator,STAT1 blocker,STAT3 inh,STAT3 act
Cn1c(NC(=O)/C=C/c2ccccc2)cc(=O)n(C)c1=O,47,1.9,139*,-43,-10,108
COc1ccc(OC)c(C2=C/C(=C/c3ccccn3)C(=O)O2)c1,7,1.1,102,-3,9,102
CCN(C(=O)COC(=O)c1cncc(Br)c1)C1CCS(=O)(=O)C1 (configuration not stated),-11,1,100,-1,-3,106
Clc1nc2ccccc2cc1-c1nnn(-c2ccccc2)n1,112,5*,133*,-34,.,.
O=C(Cc1cccs1)Nc1nc2ccccc2s1,60,4.2*,126,-29,9,96
O=C(CSc1ncn[nH]1)CSc1ncn[nH]1,-9,1.1,100,-2,0,101
O=C(Nc1cccc([N+](=O)[O-])c1)c1ccncc1,15,0.94,107,-8,-3,105
O=C(COC(=O)/C=C/c1ccc(S(=O)(=O)N2CCOCC2)cc1)NC1CCCCCCC1,5,0.97,101,0,-1,106
COc1ccc(NC(=O)CC2C(=O)N(c3ccc(OC)cc3)C(=O)N2Cc2ccc(OC)c(OC)c2)cc1 (configuration not stated),1,0.97,100,-3,8,97
O=C(CN1CCCC1)Nc1ccc(NC(=O)Nc2ccccc2)cc1,51,1.7,131*,-34,1,102
O=C(NCc1ccccn1)C(=O)Nc1ccccc1,73,3.1,125,-29,5,98
O=C(Nc1cccc([N+](=O)[O-])c1)c1cnccn1,14,1.2,99,1,1,97
O=C(Nc1ccc(-c2noc(COc3ccccc3Cl)n2)cc1)c1ccco1,76,1.9,132*,-34,18,87
COc1ccc(NC(=O)c2sc(SCc3ccccc3)nc2N)cc1,5,1,108,-9,10,95
CC1CN(c2ncnc3c2cnn3-c2ccc(Cl)cc2)CC(C)O1 (configuration not stated),47,1.5,147*,-52,18,92
Cc1ccc(NC(=S)N2CCN(c3ncccn3)CC2)c(C)c1,1,1.2,100,0,-9,103
O=C(Oc1cc(=O)n2ccccc2n1)c1ccccc1,-20,1.1,100,-1,-8,105
Cc1ccc(NC(=O)Nc2ccc3c(c2)nc(C)n3C)cc1,130,6.5*,132*,-37,37,75
O=C(Nc1ccccc1)OCc1cncs1,16,1.4,102,-3,3,102
Cc1ccccc1NC(=O)/C=C/c1cccs1,60,.,129*,-34,10,95
CC(C)(C)C(=O)NC(=S)Nc1sc2c(c1C(N)=O)CCC2,46,2.1,146*,-54,-3,107
O=C(/C=C/c1ccco1)Nc1cccc2cccnc12,25,1.6,125,-28,-18,117
O=C(Nc1ccc2c(c1)oc1ccccc12)c1ccc(Br)o1,55,1.6,139*,-43,8,97
O=C(CCCN1C(=O)/C(=C\c2cccs2)SC1=S)NNC(=O)c1cccnc1,-20,1.2,91,10,8,98
